Screening results (PubChem BioAssay)
SUMO1-SIM PPI: alters human SUMO1 binding to SIM partners | SUMO1 binding to a labelled peptide, TR-FRET, 1 h | AID 602429 | 0.33% of 360,000 active | inhibition, % at 20 µM | P63165; in the data active = inhibition above about 37%
Target sequence (P63165 whole entry, looked up): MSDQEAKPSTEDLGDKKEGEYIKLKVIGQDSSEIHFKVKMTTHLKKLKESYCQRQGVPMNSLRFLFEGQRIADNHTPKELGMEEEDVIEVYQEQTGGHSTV
LMPTP block: blocks human LMPTP phosphatase; P24666; recombinant LMPTP-A, OMFP fluorogenic substrate, fluorescence intensity; inhibition, % at 20 µM; 0.22% of 360,000 active;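 active = compounds that cut the enzyme signal by at least half of the control window in the single-dose screen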;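 note: plate controls were DMSO wells with enzyme plus substrate for no effect and substrate without enzyme for full effect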
Target sequence (P24666 whole entry, looked up): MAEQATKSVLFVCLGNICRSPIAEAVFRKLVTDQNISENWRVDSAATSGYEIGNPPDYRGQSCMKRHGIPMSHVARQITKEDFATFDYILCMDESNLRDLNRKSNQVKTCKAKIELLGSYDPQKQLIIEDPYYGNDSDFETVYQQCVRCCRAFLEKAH
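Test system – LMPTP-A phosphatase enzyme · Quantity – 0.625 nM LMPTP-A final · Reagent – OMFP substrate, 400 µM final · Dosing – one test concentration per compound, 20 µM, with 3% DMSO overall · Timing – 50 min enzyme reaction at room temperature, protected from light · Detection – fluorescence intensity · Controls – substrate-only low control, DMSO enzyme-plus-substrate high control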
DNMT1 inh: blocks human DNA methyltransferase DNMT1 | P26358 | DNMT1 molecular beacon, Hinp1I cleavage, fluorescence | inhibition (reported as % activation of signal), % at 10 µM | 0.83% of 360,000 active; in the data active = inhibition above about 50%
STEP inh: STEP (human) phosphatase inhibition; P54829; recombinant STEP, OMFP fluorogenic substrate, fluorescence; inhibition, % at 20 µM; 0.25% of 360,000 active;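 active = inhibition at 20 µM, scaled per plate between control wells, above about 37%, limit read from the data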;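 note: 0% = DMSO with enzyme and substrate and 100% = substrate only without enzyme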
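Material: STEP (striatal-enriched tyrosine phosphatase) enzyme, cell-free | Medium: 50 mM Bis-Tris pH 6.0 with 2.5 mM DTT and 0.005% Tween 20 | Read-out: Percent inhibition scaled to no-enzyme and uninhibited-enzyme controls, plate-pattern corrected | Signal: Fluorescence read at 480 nm ex / 540 nm em | Times: 20 min reaction, room temperature, in the dark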
Scp-1 inhibitor: Scp-1 (human) phosphatase inhibition; Recombinant Scp1, phosphopeptide, malachite green phosphate absorbance; 0.88% of 340,000 active; Q9GZU7; inhibition, % at 20 µM;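 active = inhibition above about 50% at 20 µM, limit read from the data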;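 note: plate controls were DMSO wells with enzyme for no effect and wells lacking enzyme for full effect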
Target sequence (Q9GZU7 76-261 limits assumed): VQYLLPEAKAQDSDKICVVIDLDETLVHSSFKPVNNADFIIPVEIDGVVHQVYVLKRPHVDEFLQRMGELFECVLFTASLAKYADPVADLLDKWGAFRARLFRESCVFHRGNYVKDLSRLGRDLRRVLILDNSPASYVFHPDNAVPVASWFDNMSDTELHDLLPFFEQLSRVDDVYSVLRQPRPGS
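Incubation: 45 min enzyme reaction at room temperature / System: truncated SCP-1 phosphatase (76-261aa) / Reagent: Phospho 17-mer peptide substrate / Buffer or medium: Acidic Tris acetate buffer with magnesium and detergent / Signal: absorbance at 630 nm / Doses: one concentration, 20 µM, with 1.0% DMSO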
SUMO HTRF inh: SUMOylation inhibition; P63279; HTRF SUMOylation assay, SAE1/SAE2 + UBC9, in vitro; inhibition, % at 35 µM; 0.36% of 290,000 active; in the data active = inhibition above about 50%, passing the limit was not always enough
Target sequence (P63279 whole entry, looked up): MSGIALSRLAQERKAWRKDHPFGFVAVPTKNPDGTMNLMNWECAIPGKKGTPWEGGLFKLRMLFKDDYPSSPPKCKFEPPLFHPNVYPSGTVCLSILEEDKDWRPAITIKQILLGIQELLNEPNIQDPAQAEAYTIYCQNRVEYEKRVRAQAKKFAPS
DNMT1 interf DR: beacon fluorescence artifact, dose response counter-screen; shares compounds with DNMT1 inh; molecular beacon fluorescence, spectral interference counter-screen; IC50, µM; 200 tested, under 10 active; AID 602382; call rule not given here
DNMT1 inh conf: confirmation of human DNMT1 inhibitors; shares compounds with DNMT1 inh; 8% of 2,300 active; AID 602385; inhibition, % at 10 µM; DNMT1 molecular beacon HinP1I cleavage, fluorescence;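 active = average inhibition of at least 30% in the single-concentration confirmation test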
DNMT1 interf: counter-screen for DNMT1 inhibitors: spectral interference | activation (fluorescence interference), % at 10 µM | DNMT1 molecular beacon spectral interference counterscreen, fluorescence 485/520 | shares compounds with DNMT1 inh | 1% of 2,300 active;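 active = activation of at least 30% at 10 µM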;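 note: DNMT1 catalytic domain with a HinP1I cleavage step and a FAM/dabcyl DNA beacon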
* = called active by the depositor; . = no result shown. The list is not random: actives were taken first. Their share in the collection is about 1.9%.

SMILES	SUMO1-SIM PPI	LMPTP block	DNMT1 inh	STEP inh	Scp-1 inhibitor	SUMO HTRF inh	DNMT1 inh conf	DNMT1 interf	others
NC(=S)N/N=C/c1coc2c(ccc3ccccc32)c1=O	2	16	55*	-2	-6	41	2	-7
O=C(O)CCCCN1C(=O)/C(=C\c2ccc(OCc3ccccc3)c(OCc3ccccc3)c2)SC1=S	13	35	81*	4	1	10	15	-2
CC(=O)Nc1ccc(NC(=O)C(C)OC(=O)c2ccc3c(c2)OCCO3)cc1 (stereo not drawn)	0	-2	2	-2	-2	-3	.	.
CCOC(=O)C1=C(c2ccccc2)N=c2s/c(=C\c3ccco3)c(=O)n2C1c1cccs1 (stereo not drawn)	1	5	58*	4	29	40	9	5
C(=C\c1ccccc1)/CN1CCN(C(c2ccccc2)c2nnnn2C2CCCCC2)CC1 (stereo not drawn)	0	-1	-12	0	.	.	.	.
O=C(/C=C/c1ccc(Br)cc1)NC(=S)Nc1ccc(S(=O)(=O)Nc2nccs2)cc1	94*	16	86*	-3	-3	-14	67*	-2	DNMT1 interf DR=>99
COc1cccc(C(NC(C)=O)c2nc(-c3cccs3)cs2)c1 (stereo not drawn)	-11	-1	2	1	.	.	.	.
c1ccc(-n2nnnc2-c2cccc3ccccc23)cc1	2	1	3	-3	0	.	.	.
COC(=O)/C(=C\c1c(OC)cc(OC)cc1OC)C(=O)c1ccc2c(c1)OCO2	-5	-1	0	-1	-6	.	.	.
CC(SC(C)C(=O)NN=Cc1cccc(Cl)c1)C(=O)NN=Cc1cccc(Cl)c1 (stereo not drawn)	-1	-1	65*	0	-7	.	6	7
COc1cc(Cn2c(N)c(C#N)c3nc4ccccc4nc32)cc(OC)c1	13	2	-23	-1	3	21	.	.
O=C(O)c1cc([N+](=O)[O-])ccc1-c1ccc([N+](=O)[O-])cc1C(=O)O	-6	2	61*	24	.	.	4	2
COc1ccc(/C=N/Nc2nc(=O)[nH]nc2C)cc1[N+](=O)[O-]	-23	-5	0	1	3	1	.	.
N#CC1=C(N)OC2=C(C(=O)CCC2)C1c1ccncc1 (stereo not drawn)	1	0	75*	-2	-6	-7	5	0
CC(=O)Nc1ccc(NC(=O)C(C)OC(=O)c2ccc3[nH]c(C)c(C)c3c2)cc1 (stereo not drawn)	6	0	-5	0	-3	.	.	.
CCOc1cc(Cl)c(CNCCCN2CCOCC2)cc1OC	5	-4	3	-1	-4	12	.	.
O=C(/C=C/c1ccco1)Nc1scc(-c2ccccc2)c1C(=O)O	-5	4	82*	19	50	12	13	1
CCC(NC(=O)c1cccc(Cn2nc(C)c([N+](=O)[O-])c2C)c1)c1ccc(C(C)C)cc1 (stereo not drawn)	1	5	55*	0	0	6	2	5
CC1CSC(N(C(=O)c2ccc(S(C)(=O)=O)cc2)c2ccc(Cl)cc2)=N1 (stereo not drawn)	-1	0	-1	-2	-6	-4	.	.
CCOC(=O)C(=O)N(C)c1c(CC)nc2c(OCc3ccc(OC)cc3)cccn12	-2	-1	-1	-3	.	.	.	.
CC(=O)C1CCC2C3CCC4=CC(=O)C=CC4(C)C3C(=O)CC12C (stereo not drawn)	1	0	0	2	6	.	.	.
COc1cc([N+](=O)[O-])ccc1-c1ccc(/C=C2\C(=O)ON=C2c2ccccc2)o1	64*	3	80*	4	3	.	18	-6
O=C(CNCCc1ccc(F)cc1)Nc1cc(F)ccc1F	2	0	-2	-2	-7	14	.	.
COc1ccccc1NC(=S)N=Nc1c(O)[nH]c2ccc(Br)cc12	1	3	89*	-3	-2	30	3	-3
N#Cc1nnn(-c2ccc(Cl)cc2)c1N	-6	-1	90*	0	-3	22	0	1
SMILES	SUMO1-SIM PPI	LMPTP block	DNMT1 inh	STEP inh	Scp-1 inhibitor	SUMO HTRF inh	DNMT1 inh conf	DNMT1 interf	others
COC(=O)c1ccc(CCc2cc(O)ccc2O)cc1	-2	0	72*	-1	-10	.	4	5
CN(C)C(CNC(=O)C1CC(=O)N(c2cccc(C(F)(F)F)c2)C1)c1ccccc1 (stereo not drawn)	-1	-3	91*	-1	.	.	2	4
Cc1ccc(-c2nc3c(c(=O)[nH]c(=O)n3Cc3ccccc3)n2C)o1	0	10	70*	2	27	29	4	0
Cc1cc2oc3ccc(NCCCN4CCOCC4)cc3c(=O)c2cc1C	-29	1	-2	4	-11	.	.	.
Cc1ccc(C(=O)Nc2ccc3c(c2)C(=O)NC3=O)cc1	-5	-3	14	-2	-7	20	.	.
O=C(CCN1CCN(c2ccccc2)CC1)N/N=C/c1ccc(O)c(O)c1O	23	67*	79*	4	1	76*	3	2
CCOC(=O)Cc1nnc(Nc2ccc(C(=O)NC)cc2)c2ccccc12	-6	1	4	-3	-4	26	.	.
COC(=O)C1=C(O)/C(=C\c2ccc(CNC(=O)C(=O)Nc3ccc(C)c(C)c3)o2)N=C1C	11	8	86*	4	-1	23	6	11
CCN/C=C(\C#N)S(=O)(=O)c1ccc(Br)cc1	7	-3	-1	1	-9	4	.	.
O=C(CN1C(=O)C(=O)N(Cc2ccco2)C1=O)Nc1ccc(F)c(F)c1F	-2	0	11	-1	1	.	.	.
CCN(Cc1ccccc1)CC(O)COC(c1ccc(OC)cc1)c1ccc(OC)cc1 (stereo not drawn)	1	1	-3	3	-5	-7	.	.
CCC1CC(C(=O)Nc2ccccc2)C(=O)O1 (stereo not drawn)	0	1	1	-3	-10	.	.	.
Cc1cc(C)n2nc(C(=O)OCC(=O)c3ccccc3Cl)nc2n1	1	0	-2	2	-2	.	.	.
COC(=O)CN1C(=O)[C@H]2[C@@H](c3ccc(C)o3)N3C(=O)CN(CCO)C(=O)[C@@]3(C)[C@H]2C1=O	10	-1	103*	-2	0	2	2	4
Cc1c(NC2=NC3(CCCCC3)Cc3ccccc32)c(=O)n(C)n1-c1ccccc1	9	7	83*	1	0	3	-1	-2
